Data: ChEMBL document CHEMBL3525925, “In vitro studies on the oxidative metabolism of 20(s)-ginsenoside Rh2 in human, monkey, dog, rat, and mouse liver microsomes, and human liver s9” (Drug Metab Dispos, 2012)

Experiments:
Liver microsome [1] = assay: Retention time in human liver microsomes treated with 10 uM 20(S)-ginsenoside Rh2 by MS2 spectra; type: ADME
Method in brief: (§1)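 Samples: incubation mixed with equal volume methanol, centrifuged at 14,000g for 5 min, dried under nitrogen at 40°C, reconstituted. Separated on Eclipse XDB-C18 (4.6 × 150 mm, 5 μm) at 0.5 ml/min. Gradient: 0.1% formic acid in methanol against 0.1% formic acid in 5 mM ammonium acetate, 70% to 100% organic over 17 min. Ion-trap MSn detection.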

Liver [2] = assay: Retention time in human liver S9 fraction treated with 10 uM 20(S)-ginsenoside Rh2 by MS2 spectra; type: ADME, subcellular; method in brief: as §1
Liver microsome [3] = assay: Drug level in human liver microsomes treated with 10 uM 20(S)-ginsenoside Rh2 for 60 mins by MS2 spectra; type: ADME; conditions: 1 h
Method in brief: (§2)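 Rh2 at 10 μM final (from methanol stock; 0.1% v/v methanol final) in 100 mM potassium phosphate pH 7.4 with 2 mM NADPH, open-to-air tubes at 37°C. 3 min preincubation, then started with liver microsomes or S9 at 1 mg/ml protein. Incubated 60 min, stopped with equal volume ice-cold acetonitrile. Controls lacked NADPH; duplicates. Metabolites detected by LC/ion-trap MSn.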

[4] = Drug level in cynomolgus monkey liver microsomes treated with 10 uM 20(S)-ginsenoside Rh2 for 60 mins by MS2 spectra; type: ADME, Macaca fascicularis; conditions: 1 h; method in brief: as §2
Liver microsome [5] = assay: Drug level in beagle dog liver microsomes treated with 10 uM 20(S)-ginsenoside Rh2 for 60 mins by MS2 spectra; type: ADME, Canis lupus familiaris; conditions: 1 h; method in brief: as §2
Liver microsome [6] = assay: Drug level in Sprague-Dawley rat liver microsomes treated with 10 uM 20(S)-ginsenoside Rh2 for 60 mins by MS2 spectra; type: ADME; conditions: 1 h; method in brief: as §2
Liver [7] = assay: Drug level in CD-1 mouse liver microsomes treated with 10 uM 20(S)-ginsenoside Rh2 for 60 mins by MS2 spectra; type: ADME; conditions: 1 h; method in brief: as §2
Liver [8] = assay: Drug level in human liver S9 fraction treated with 10 uM 20(S)-ginsenoside Rh2 for 60 mins by MS2 spectra; type: ADME, subcellular; conditions: s9, 1 h; method in brief: as §2
Cytochrome P450 3A4 = Cytochrome P450 3A4 (Homo sapiens, UniProt P08684); assay: Drug level in human recombinant CYP3A4 treated with 10 uM 20(S)-ginsenoside Rh2 for 60 mins by MS2 spectra; type: ADME; conditions: recombinant enzyme, 1 h
Method in brief: (§3)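 Recombinant human P450 (50 nM) with 10 μM Rh2 under the microsomal conditions: 100 mM potassium phosphate pH 7.4, 2 mM NADPH, 37°C for 60 min. Stopped with equal volume ice-cold acetonitrile. Run in duplicate; products analysed by LC/ion-trap MSn.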

Cytochrome P450 3A5 = Cytochrome P450 3A5 (Homo sapiens, UniProt P20815); assay: Drug level in human recombinant CYP3A5 treated with 10 uM 20(S)-ginsenoside Rh2 for 60 mins by MS2 spectra; type: ADME; conditions: recombinant enzyme, 1 h; method in brief: as §3
Liver cytosol [9] = assay: Drug metabolism in human liver cytosol assessed as 26-carboxy,20(S)-Ginsenoside Rh2 formation at 10 uM by LC/MS analysis in presence of 50 uM 4-methylpyrazole alcohol dehydrogenase inhibitor; type: ADME
Method in brief: (§4)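 Pooled human liver cytosol (1 mg/ml) with 2 mM NAD+ and inhibitor in 100 mM potassium phosphate pH 7.4; inhibitors given from DMSO, 0.1% v/v final. After 15 min preincubation at 37°C, started with 10 μM M1-1 or 26-aldehyde-Rh2. Run 60 min, stopped with ice-cold acetonitrile. Duplicates, uninhibited controls; M2-3 acid measured by LC/MSn.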

Liver cytosol [10] = assay: Drug metabolism in human liver cytosol assessed as 26-carboxy,20(S)-Ginsenoside Rh2 formation at 10 uM by LC/MS analysis in presence of 100 uM raloxifene aldehyde oxidase inhibitor; type: ADME; conditions: in the assay text read “100 nM raloxifene” for “100 uM raloxifene”; method in brief: as §4
Liver cytosol [11] = assay: Drug metabolism in human liver cytosol assessed as 26-carboxy,20(S)-Ginsenoside Rh2 formation at 10 uM by LC/MS analysis in presence of 50 uM disulfiram aldehyde dehydrogenase inhibitor; type: ADME; method in brief: as §4

Cytochrome P450 3A4, sequence (P08684 whole entry): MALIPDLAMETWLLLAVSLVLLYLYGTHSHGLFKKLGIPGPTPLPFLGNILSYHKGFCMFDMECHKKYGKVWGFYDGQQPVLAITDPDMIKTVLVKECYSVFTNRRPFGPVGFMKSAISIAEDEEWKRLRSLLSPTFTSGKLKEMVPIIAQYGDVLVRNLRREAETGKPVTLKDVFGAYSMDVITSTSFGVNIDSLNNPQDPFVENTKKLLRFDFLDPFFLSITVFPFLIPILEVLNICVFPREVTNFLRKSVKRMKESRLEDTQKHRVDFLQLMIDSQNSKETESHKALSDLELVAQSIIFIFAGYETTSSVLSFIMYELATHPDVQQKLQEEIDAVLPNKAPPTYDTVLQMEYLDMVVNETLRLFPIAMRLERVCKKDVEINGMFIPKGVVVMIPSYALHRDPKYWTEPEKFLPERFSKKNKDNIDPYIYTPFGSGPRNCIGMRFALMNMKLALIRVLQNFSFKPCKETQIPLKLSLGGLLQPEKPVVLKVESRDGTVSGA
Cytochrome P450 3A5, sequence (P20815 whole entry): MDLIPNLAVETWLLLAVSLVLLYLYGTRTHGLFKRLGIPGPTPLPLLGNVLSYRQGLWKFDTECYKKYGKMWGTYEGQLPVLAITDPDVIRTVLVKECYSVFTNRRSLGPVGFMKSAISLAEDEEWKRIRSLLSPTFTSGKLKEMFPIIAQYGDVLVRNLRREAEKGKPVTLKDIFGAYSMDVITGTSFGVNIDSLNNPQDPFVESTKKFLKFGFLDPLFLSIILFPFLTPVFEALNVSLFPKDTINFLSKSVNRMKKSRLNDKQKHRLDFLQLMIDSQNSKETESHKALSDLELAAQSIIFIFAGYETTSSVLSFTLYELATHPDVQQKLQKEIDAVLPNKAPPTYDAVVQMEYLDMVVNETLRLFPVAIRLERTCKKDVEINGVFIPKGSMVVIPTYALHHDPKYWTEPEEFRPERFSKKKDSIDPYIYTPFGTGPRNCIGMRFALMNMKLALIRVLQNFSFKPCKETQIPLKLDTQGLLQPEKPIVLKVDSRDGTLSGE

Row | SMILES | Retention_time (Liver microsome [1]) | Retention_time (Liver [2]) | Drug metabolism (Liver microsome [3]) | Drug metabolism [4] | Drug metabolism (Liver microsome [5]) | Drug metabolism (Liver microsome [6]) | Drug metabolism (Liver [7]) | Drug metabolism (Liver [8]) | Drug metabolism (Cytochrome P450 3A4) | Drug metabolism (Cytochrome P450 3A5) | Drug metabolism (Liver cytosol [9]) | Drug metabolism (Liver cytosol [10]) | Drug metabolism (Liver cytosol [11])
1 | C/C(=C\CC[C@](C)(O)[C@H]1CC[C@]2(C)[C@@H]1[C@H](O)C[C@@H]1[C@@]3(C)CC[C@H](O[C@@H]4O[C@H](CO)[C@@H](O)[C@H](O)[C@H]4O)C(C)(C)[C@@H]3CC[C@]12C)C(=O)O | 14 min | 14 min | metabolite_detected | metabolite_detected | metabolite_not_detected | metabolite_detected | metabolite_not_detected | metabolite_detected | metabolite_detected | metabolite_not_detected |  |  | 
2 | CC1(C)[C@@H](O[C@@H]2O[C@H](CO)[C@@H](O)[C@H](O)[C@H]2O)CC[C@]2(C)[C@H]3C[C@@H](O)[C@@H]4[C@@H]([C@@](C)(O)CCC=C(CO)CO)CC[C@@]4(C)[C@]3(C)CC[C@@H]12 | 12.2 min | 12.2 min | metabolite_detected | metabolite_detected | metabolite_detected | metabolite_detected | metabolite_detected | metabolite_detected | metabolite_detected | metabolite_not_detected |  |  | 
3 | C/C(=C/CC[C@](C)(O)[C@H]1CC[C@]2(C)[C@@H]1[C@H](O)C[C@@H]1[C@@]3(C)CC[C@H](O[C@@H]4O[C@H](CO)[C@@H](O)[C@H](O)[C@H]4O)C(C)(C)[C@@H]3CC[C@]12C)C(=O)O | 13.2 min | 13.2 min | metabolite_detected | metabolite_detected | metabolite_not_detected | metabolite_detected | metabolite_detected | metabolite_detected | metabolite_detected | metabolite_not_detected |  |  | 
4 | CC(C)(O)[C@@H]1CC[C@@](C)([C@H]2CC[C@]3(C)[C@@H]2[C@H](O)C[C@@H]2[C@@]4(C)CC[C@H](O[C@@H]5O[C@H](CO)[C@@H](O)[C@H](O)[C@H]5O)C(C)(C)[C@@H]4CC[C@]23C)O1 | 18.9 min | 18.9 min | metabolite_detected | metabolite_detected | metabolite_detected | metabolite_detected | metabolite_detected | metabolite_detected | metabolite_detected | metabolite_detected |  |  | 
5 | CC(O)(CO)[C@H]1CC[C@@](C)([C@H]2CC[C@]3(C)[C@@H]2[C@H](O)C[C@@H]2[C@@]4(C)CC[C@H](O[C@@H]5O[C@H](CO)[C@@H](O)[C@H](O)[C@H]5O)C(C)(C)[C@@H]4CC[C@]23C)O1 (stereo partly drawn) | 16.7 min | 16.7 min | metabolite_detected | metabolite_detected | metabolite_not_detected | metabolite_detected | metabolite_detected | metabolite_detected | metabolite_detected | metabolite_not_detected |  |  | 
6 | CC(C)(O)[C@H]1CC[C@@](C)([C@H]2CC[C@]3(C)[C@@H]2[C@H](O)C[C@@H]2[C@@]4(C)CC[C@H](O[C@@H]5O[C@H](CO)[C@@H](O)[C@H](O)[C@H]5O)C(C)(C)[C@@H]4CC[C@]23C)O1 | 20.2 min | 20.2 min | metabolite_detected | metabolite_detected | metabolite_detected | metabolite_detected | metabolite_detected | metabolite_detected | metabolite_detected | metabolite_not_detected |  |  | 
7 | CC(O)(CO)[C@@H]1CC[C@@](C)([C@H]2CC[C@]3(C)[C@@H]2[C@H](O)C[C@@H]2[C@@]4(C)CC[C@H](O[C@@H]5O[C@H](CO)[C@@H](O)[C@H](O)[C@H]5O)C(C)(C)[C@@H]4CC[C@]23C)O1 (stereo partly drawn) | 16.2 min | 16.2 min | metabolite_detected | metabolite_detected | metabolite_not_detected | metabolite_detected | metabolite_detected | metabolite_detected | metabolite_detected | metabolite_not_detected |  |  | 
8 | CC1(C)O[C@H]1CC[C@](C)(O)[C@H]1CC[C@]2(C)[C@@H]1[C@H](O)C[C@@H]1[C@@]3(C)CC[C@H](O[C@@H]4O[C@H](CO)[C@@H](O)[C@H](O)[C@H]4O)C(C)(C)[C@@H]3CC[C@]12C | 20 min | 20 min | metabolite_detected | metabolite_detected | metabolite_detected | metabolite_detected | metabolite_detected | metabolite_detected | metabolite_detected | metabolite_not_detected |  |  | 
9 | C/C(C=O)=C\CC[C@](C)(O)[C@H]1CC[C@]2(C)[C@@H]1[C@H](O)C[C@@H]1[C@@]3(C)CC[C@H](O[C@@H]4O[C@H](CO)[C@@H](O)[C@H](O)[C@H]4O)C(C)(C)[C@@H]3CC[C@]12C |  |  |  |  |  |  |  |  |  |  | metabolite_not_detected | metabolite_not_detected | metabolite_not_detected
10 | C/C(=C/CC[C@](C)(O)[C@H]1CC[C@]2(C)[C@@H]1[C@H](O)C[C@@H]1[C@@]3(C)CC[C@H](O[C@@H]4O[C@H](CO)[C@@H](O)[C@H](O)[C@H]4O)C(C)(C)[C@@H]3CC[C@]12C)CO | 18.3 min | 18.3 min | metabolite_detected | metabolite_detected | metabolite_detected | metabolite_detected | metabolite_detected | metabolite_detected | metabolite_detected | metabolite_detected |  |  | 
11 | CC1(C)[C@@H](O[C@@H]2O[C@H](CO)[C@@H](O)[C@H](O)[C@H]2O)CC[C@]2(C)[C@H]3C[C@@H](O)[C@@H]4[C@@H]([C@@](C)(O)CC[C@@H]5O[C@@]5(C)CO)CC[C@@]4(C)[C@]3(C)CC[C@@H]12 | 15.6 min | 15.6 min | metabolite_detected | metabolite_detected | metabolite_not_detected | metabolite_detected | metabolite_detected | metabolite_detected | metabolite_detected | metabolite_not_detected |  |  | 
